The text below walks through data of ChEMBL document CHEMBL3526067, “Metabolism of bis(4-fluorobenzyl)trisulfide and its formation of hemoglobin adduct in rat erythrocytes” (Drug Metab Dispos, 2013).

For data set [1], the system named is Blood. Description: Drug level in Sprague-Dawley rat whole blood treated with BFBTS at 50 uM after 15 mins by HPLC analysis. The data set is classed as ADME, tissue-based. The note with it: 0.25 h.
Data set [2] in a line: Drug metabolism in Sprague-Dawley rat RBC assessed as BFBDS metabolite formation by HPLC analysis. To be noted: erythrocyte. In kind it is ADME, cell-based. The essentials:
(§1)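 BFBTS (final 50 μM) incubated at 37°C with rat RBCs diluted with an equal volume of PBS, for 5, 10, 15, 30, 45 and 60 min. For M2 (p-FBM) and M3 (p-FBA), two volumes of acetonitrile added before HPLC. BFBTS and M1 were extracted by a cited method.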

The nature of data set [3]: Drug level in Sprague-Dawley rat RBC treated with BFBTS by HPLC analysis. The data set is classed as ADME, cell-based. To be noted: erythrocyte. The essentials: (§2)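 Male Sprague-Dawley rat RBCs (200–220 g rats), washed three times with PBS pH 7.4 and resuspended in PBS, incubated separately with each metabolite. Metabolites confirmed against authentic standards.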
Data set [4] can be described thus: Drug metabolism in Sprague-Dawley rat RBC assessed as p-FBM metabolite formation by HPLC analysis. The data set is classed as ADME, cell-based. The note with it: erythrocyte. The essentials:
as §1

The nature of data set [5]: Drug metabolism in Sprague-Dawley rat RBC assessed as BFBTS formation by HPLC analysis. In kind it is ADME, cell-based. To be noted: erythrocyte. The essentials: as §1
Data set [6] relates to Blood. Description: Drug level in Sprague-Dawley rat whole blood treated with BFBTS by HPLC analysis. The data set is classed as ADME, tissue-based.
The nature of data set [7]: Drug level in Sprague-Dawley rat RBC treated with p-FBM by HPLC analysis. In kind it is ADME, cell-based. The note with it: erythrocyte. The essentials:
as §2

The subject of data set [8] is Blood. The data set can be described thus: Retention time in Sprague-Dawley rat whole blood treated with 50 uM Bis(4-fluorobenzyl)trisulfide after 15 mins by HPLC analysis. In kind it is ADME, tissue-based. The note with it: 0.25 h.
Data set [9] relates to Blood. The data set can be described thus: Drug level in Sprague-Dawley rat whole blood treated with BFBTS at 50 uM by UPLC-MS/MS analysis. The data set is classed as ADME, tissue-based. The essentials:
(§3)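 p-FBA in rat whole blood incubated with BFBTS, measured by UPLC-MS. 0.1% formic acid/acetonitrile gradient at 0.2 ml/min, column 25°C. Capillary 3.30 kV, cone 31 V, source 150°C, desolvation 350°C.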

Data set [10] can be described thus: Drug level in Sprague-Dawley rat RBC treated with BFBDS by HPLC analysis. In kind it is ADME, cell-based. To be noted: erythrocyte. The essentials:
as §2

A short description of data set [11]: Drug level in phosphate buffered saline treated with BFBTS at 5 uM by HPLC analysis in presence of GSH. To be noted: buffer. The data set is classed as physicochemical.
Data set [12] can be described thus: Drug metabolism in phosphate buffered saline treated with BFBTS at 5 uM by HPLC analysis in presence of N-acetyl cysteine. In kind it is physicochemical. To be noted: buffer.
The nature of data set [13]: Drug metabolism in phosphate buffered saline treated with BFBTS at 5 uM by HPLC analysis in presence of coenzyme A. The note with it: buffer. In kind it is physicochemical.
The nature of data set [14]: Drug metabolism in Sprague-Dawley rat RBC assessed as p-FBA metabolite formation by HPLC analysis. The note with it: erythrocyte. In kind it is ADME, cell-based. The essentials:
as §1

For data set [15], the system named is Blood. The data set can be described thus: Drug level in Sprague-Dawley rat whole blood treated with BFBTS at 50 uM by GC/MS analysis. In kind it is ADME, tissue-based.
Data set [16] in a line: Drug metabolism in phosphate buffered saline treated with BFBTS at 5 uM by HPLC analysis in presence of cysteine. In kind it is physicochemical. To be noted: buffer.
The nature of data set [17]: Drug level in Sprague-Dawley rat RBC treated with p-FBA by HPLC analysis. In kind it is ADME, cell-based. To be noted: erythrocyte.
Data set [18] in a line: Drug level in phosphate buffered saline treated with BFBTS at 5 uM at pH 7.4 after 30 mins by LC-MS analysis in presence of GSH. The note with it: buffer, pH 7.4, 0.5 h. In kind it is physicochemical. The essentials: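 BFBTS 5 μM incubated with GSH 0.5 mM in PBS pH 7.4 for 30 min. Two volumes of acetonitrile added, then HPLC and LC-MS to identify reaction products.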

Data set [19] can be described thus: Half life in Sprague-Dawley rat diluted RBC at 25 uM by HPLC analysis. The data set is classed as ADME, cell-based, Erythrocyte. To be noted: diluted red blood cells (RBC). The essentials:
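BFBTS incubated with diluted rat RBCs (10^8/ml) for 1.5, 3, 5, 10 and 15 min. After extraction, BFBTS measured by HPLC. Half-life from nonlinear regression of concentration-time data; n = 3, means with SD.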

Data set [20] concerns Blood. Description: Drug metabolism in Sprague-Dawley rat whole blood assessed as p-FBA metabolite formation by HPLC analysis. In kind it is ADME, tissue-based.
In data set [21] the test system is Blood. Description: Drug metabolism in Sprague-Dawley rat whole blood assessed as p-FBM metabolite formation by HPLC analysis. In kind it is ADME, tissue-based.
The nature of data set [22]: Stability in Sprague-Dawley rat RBC at 5 uM incubated for 1 hr after 5 mM thiol residue blocking agent iodoacetamide challenge by HPLC analysis. The note with it: erythrocyte. The data set is classed as ADME, cell-based.
In data set [23] the test system is Blood. Description: Drug metabolism in Sprague-Dawley rat whole blood assessed as p-FBA metabolite formation at 50 uM by UPLC-MS/MS analysis. The data set is classed as ADME, tissue-based. The essentials:
as §3

A short description of data set [24]: Stability of compound in phosphate buffered saline at 5 uM after 30 mins by HPLC analysis in presence of GSH. The data set is classed as physicochemical. To be noted: buffer, 0.5 h.
Data set [25] in a line: Drug metabolism in Sprague-Dawley rat RBC assessed as p-FBA metabolite formation at slow rate at 50 uM by HPLC analysis. In kind it is ADME, cell-based. To be noted: erythrocyte. The essentials:
as §1

Data set [26] in a line: Drug metabolism in phosphate buffered saline assessed as BFBDS metabolite formation at 5 uM by HPLC analysis in presence of cysteine. In kind it is physicochemical. The note with it: buffer.
Data set [27] in a line: Drug metabolism in phosphate buffered saline assessed as BFBDS metabolite formation at 5 uM by HPLC analysis in presence of GSH. In kind it is physicochemical. The note with it: buffer.
A short description of data set [28]: Drug metabolism in Sprague-Dawley rat RBC assessed as rapid p-FBM metabolite formation at 50 uM by HPLC analysis. The note with it: erythrocyte. In kind it is ADME, cell-based. The essentials:
as §1

In data set [29] the test system is Blood. The data set can be described thus: Drug metabolism in Sprague-Dawley rat whole blood assessed as BFBDS metabolite formation by HPLC analysis. The data set is classed as ADME, tissue-based.
Data set [30] can be described thus: Drug recovery in Sprague-Dawley rat plasma at 64 uM after 2 hrs by HPLC analysis. The data set is classed as ADME, cell-free. To be noted: read-out: Drug recovery. The essentials:
(§4)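 Recovery test: BFBTS 64 μM incubated for 2 h with rat whole blood, plasma (3,000 g, 10 min) or PBS-washed RBCs. Liquid-liquid extraction, then HPLC; recovery compared across the three matrices.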

Data set [31] is described as follows: Drug metabolism in phosphate buffered saline assessed as p-FBM metabolite formation at 5 uM by HPLC analysis in presence of cysteine. To be noted: buffer. In kind it is physicochemical.
Data set [32] is described as follows: Stability of compound in phosphate buffered saline at 5 uM after 30 mins by HPLC analysis in presence of cysteine. In kind it is physicochemical. To be noted: buffer, 0.5 h.
Data set [33] is described as follows: Drug metabolism in phosphate buffered saline assessed as p-FBM metabolite formation at 5 uM by HPLC analysis in presence of GSH. The data set is classed as physicochemical. To be noted: buffer.
Data set [34] is described as follows: Stability of compound in phosphate buffered saline at 5 uM after 30 mins by HPLC analysis in presence of N-acetyl cysteine. In kind it is physicochemical. To be noted: buffer, 0.5 h.
Data set [35] can be described thus: Half life in Sprague-Dawley rat diluted RBC at 1 uM by HPLC analysis. The data set is classed as ADME, cell-based, Erythrocyte. The note with it: diluted red blood cells (RBC).
Data set [36] concerns Blood. The data set can be described thus: Drug metabolism in Sprague-Dawley rat whole blood assessed as BFBDS metabolite formation at 50 uM by GC/MS analysis. In kind it is ADME, tissue-based.
Data set [37] in a line: Drug metabolism in phosphate buffered saline assessed as BFBDS metabolite formation at 5 uM by HPLC analysis in presence of N-acetyl cysteine. The data set is classed as physicochemical. The note with it: buffer.
In data set [38] the test system is Blood. Description: Drug metabolism in Sprague-Dawley rat whole blood assessed as p-FBM metabolite formation at 50 uM by GC/MS analysis. The data set is classed as ADME, tissue-based.
Data set [39] can be described thus: Drug recovery in Sprague-Dawley rat RBC at 64 uM after 2 hrs by HPLC analysis. The data set is classed as ADME, cell-based. To be noted: erythrocyte. The essentials:
as §4

Data set [40] in a line: Drug metabolism in phosphate buffered saline assessed as p-FBM metabolite formation at 5 uM by HPLC analysis in presence of coenzyme A. The data set is classed as physicochemical. To be noted: buffer.
Data set [41] in a line: Drug recovery in Sprague-Dawley rat whole blood at 64 uM after 2 hrs by HPLC analysis. The note with it: read-out: Drug recovery. In kind it is ADME, tissue-based. The essentials:
as §4

Data set [42] is described as follows: Stability of compound in phosphate buffered saline at 5 uM after 30 mins by HPLC analysis in presence of coenzyme A. The note with it: buffer, 0.5 h. The data set is classed as physicochemical.

The half-life is the time in which the quantity being followed falls by half. Low values mean fast loss, high ones slow loss.

For `O=C(O)c1ccc(F)cc1`, the Drug metabolism result with Blood [1] was “metabolite_detected”; in [2], “metabolite_not_detected”; in [3], “metabolite_detected”; in [4], “metabolite_not_detected”; in data set [5], “metabolite_not_detected”; with Blood [6], “metabolite_detected”. In addition, the Drug metabolism entry (in data set [7]; in the data set on Blood [9]; in data set [10]) was “metabolite_detected” in each case. In the data set on Blood [8], this molecule registered a Retention_time of 8.15 min.
With `Fc1ccc(CS)cc1`, the Drug metabolism result (in the data set with Blood [1]; in data set [11]; in [2]; in data set [3]; in [12]; in data set [13]) was “metabolite_detected” throughout. In addition, the Drug metabolism result is recorded as “metabolite_detected” in [14]; “metabolite_not_detected” in data set [5]; “metabolite_detected” with Blood [6]; “metabolite_detected” in the data set on Blood [15]; “metabolite_detected” in data set [16]; “metabolite_not_detected” in data set [17]. The Drug metabolism result in data set [10] was “metabolite_detected”. The Retention_time in the data set on Blood [8] is 24.66 min.
With `N[C@@H](CCC(=O)N[C@@H](CSSCc1ccc(F)cc1)C(=O)NCC(=O)O)C(=O)O`, the Drug uptake entry in [18] was “metabolite_detected”.
For the molecule `Fc1ccc(CSSCc2ccc(F)cc2)cc1`, the Drug metabolism result (in the data set on Blood [1]; in [11]; in data set [3]; in data set [4]; in [12]; in data set [13]) was “metabolite_detected” throughout. The Drug metabolism entry is “metabolite_detected” in data set [14]; “metabolite_not_detected” in data set [5]; “metabolite_detected” with Blood [6]; “metabolite_detected” in data set [7]; “metabolite_detected” with Blood [15]; “metabolite_detected” in [16]. Further, the Drug metabolism entry in [17] is listed as “metabolite_not_detected”. This molecule also had a Retention_time in the data set on Blood [8] of 38.89 min.
In [19], `Fc1ccc(CSSSCc2ccc(F)cc2)cc1` returned a half-life at 25 µM of 24 s. The Drug metabolism entry (in data set [2]; in the data set on Blood [20]; in the data set with Blood [21]; with Blood [23]; in [25]; in data set [26]) was “metabolite_detected” each time. Also, the Drug metabolism result (in data set [27]; in [28]; in the data set on Blood [29]; in data set [4]; in data set [31]; in [33]) was “metabolite_detected” throughout. For the same molecule, the Drug metabolism entry in [14] is recorded as “metabolite_detected”; with Blood [36], “metabolite_detected”; in [37], “metabolite_detected”; in data set [7], “metabolite_not_detected”; with Blood [38], “metabolite_detected”; in data set [40] it was “metabolite_detected”. Also, the Drug metabolism entry in data set [17] and in [10] was “metabolite_not_detected” each time. Also, the Stability entry is “Stable” in data set [22]; “Unstable” in data set [24]; “Unstable” in data set [32]; “Unstable” in data set [34]; “Unstable” in data set [42]. The figures for the remaining at 2 h, 64 µM in data set [30] and in data set [41] were 13% and 2.54%, respectively. Also, in [35], the half-life at 1 µM was under 30 s. Besides, the Drug recovery result in data set [39] is given as “Not Active”.
